The target in assay [1] is T1, Mu-type opioid receptor (Homo sapiens, UniProt P35372). Briefly: biochemical. The class given is cell-based, CHO.
The target in assay [2] is T1, Mu-type opioid receptor. Briefly: biochemical. The class given is cell-based, CHO. The source holds these as a separate data set.
In assay [3] the target is T1, Mu-type opioid receptor. Briefly: biochemical. Type of assay: cell-based, CHO. The source holds these as a separate data set.
Assay [4] has as its target T1, Mu-type opioid receptor. Briefly: Displacement of [3H]-DAMGO from MOR-1 expressed in CHO cells after 150 mins. Type of assay: cell-based. The method, boiled down: (§1)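 Competition binding in membranes of CHO cells stably transfected with MOR-1, DOR-1 or KOR-1. Tracers were 1 nM 3H-DAMGO (MOR-1), 3H-DPDPE (DOR-1) or 3H-U69,593 (KOR-1). IC50 came from nonlinear regression and was converted to Ki. Values are the mean ± SEM of at least three independent replications.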
(Loss of bound radioactivity is the signal in a displacement assay; it reports binding, not function.)

Assay [5] addresses T2, Kappa-type opioid receptor (Homo sapiens, UniProt P41145). Briefly: Displacement of [3H]-U69593 from KOR-1 expressed in CHO cells after 60 mins. The class given is cell-based. In outline: as §1
The target in assay [6] is T3, Delta-type opioid receptor (Homo sapiens, UniProt P41143). Briefly: Displacement of [3H]-DPDPE from DOR-1 expressed in CHO cells after 60 mins. The class given is cell-based. In outline: as §1
T3 sequence (P41143 whole entry): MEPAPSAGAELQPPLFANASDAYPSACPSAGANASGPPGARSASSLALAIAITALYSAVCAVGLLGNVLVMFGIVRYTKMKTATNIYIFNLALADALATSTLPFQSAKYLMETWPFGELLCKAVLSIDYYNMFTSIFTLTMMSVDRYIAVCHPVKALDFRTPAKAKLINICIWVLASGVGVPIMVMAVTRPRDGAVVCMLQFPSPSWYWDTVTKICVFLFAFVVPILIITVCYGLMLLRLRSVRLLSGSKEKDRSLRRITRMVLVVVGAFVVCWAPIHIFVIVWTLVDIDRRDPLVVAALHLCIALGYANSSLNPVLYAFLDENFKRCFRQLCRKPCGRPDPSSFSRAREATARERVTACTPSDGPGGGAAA
Assay [7] concerns the target T1, Mu-type opioid receptor. Briefly: Binding affinity to MOR-1 expressed in CHO cells after 90 mins. The class given is cell-based. The settings on record: for Bmax: tested as the 125I-labelled form. In outline:
(§2)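 Saturation binding of the carrier-free 125I-radioligand (KD) in membranes of CHO cells stably transfected with the named opioid receptor. For one DOR-1 saturation, specific activity was diluted 10-fold to allow higher ligand concentrations. Curves were fit to a single site by nonlinear regression. KD is the mean ± SEM of at least 3 independent determinations.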

Assay [8] has as its target T2, Kappa-type opioid receptor. Briefly: Binding affinity to KOR-1 expressed in CHO cells after 90 mins. The settings on record: for Bmax: tested as the 125I-labelled form. Type of assay: cell-based. The method, boiled down:
as §2

Assay [9] addresses T3, Delta-type opioid receptor. Briefly: Binding affinity to DOR-1 expressed in CHO cells after 90 mins. The class given is cell-based. The settings on record: for Bmax: tested as the 125I-labelled form. The method, boiled down:
as §2

In assay [10] the target is T2, Kappa-type opioid receptor. Briefly: Displacement of [125I]-IBNtxA from KOR-1 expressed in CHO cells. Type of assay: cell-based.
In assay [11] the target is T2, Kappa-type opioid receptor. Briefly: Displacement of [125I]-IBNalA from KOR-1 expressed in CHO cells. Type of assay: cell-based.

As a reminder, the Ki is a dissociation constant, usually derived from enzyme kinetics or from competition with a known ligand. High values mean lower affinity, low ones higher affinity. For orientation: Kd means a measure of binding affinity in units of concentration.

T1 sequence (P35372 whole entry): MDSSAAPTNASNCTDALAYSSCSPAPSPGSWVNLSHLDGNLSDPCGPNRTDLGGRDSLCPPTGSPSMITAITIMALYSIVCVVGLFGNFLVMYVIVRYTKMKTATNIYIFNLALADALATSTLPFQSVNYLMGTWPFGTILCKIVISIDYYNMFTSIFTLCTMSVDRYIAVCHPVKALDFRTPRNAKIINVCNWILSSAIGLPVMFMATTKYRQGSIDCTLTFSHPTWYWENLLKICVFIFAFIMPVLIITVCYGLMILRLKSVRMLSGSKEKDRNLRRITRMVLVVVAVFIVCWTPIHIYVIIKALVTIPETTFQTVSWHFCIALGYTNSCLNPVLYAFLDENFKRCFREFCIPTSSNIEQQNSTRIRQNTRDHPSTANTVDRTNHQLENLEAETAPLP
T2 sequence (P41145 whole entry): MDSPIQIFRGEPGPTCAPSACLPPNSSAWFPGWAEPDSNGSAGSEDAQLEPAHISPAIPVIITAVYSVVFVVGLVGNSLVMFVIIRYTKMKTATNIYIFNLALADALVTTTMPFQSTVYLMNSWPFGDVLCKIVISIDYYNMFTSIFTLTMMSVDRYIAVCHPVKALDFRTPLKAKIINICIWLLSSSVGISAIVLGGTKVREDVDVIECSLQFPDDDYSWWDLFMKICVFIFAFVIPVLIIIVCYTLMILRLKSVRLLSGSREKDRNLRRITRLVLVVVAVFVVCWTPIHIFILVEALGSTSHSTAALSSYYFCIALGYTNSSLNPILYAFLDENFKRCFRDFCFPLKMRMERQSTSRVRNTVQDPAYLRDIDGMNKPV

In the case of `C=CCN1CC[C@]23CCCC[C@H]2[C@H]1Cc1ccc(O)cc13` [LEVALLORPHAN], the inhibition constant (Ki) stood at 1.29 nM on Mu-type opioid receptor [1], 1.69 nM at Mu-type opioid receptor [2] and 0.48 nM on Mu-type opioid receptor [3].
In the case of `C=CCN1CC[C@]23c4c5ccc(O)c4O[C@H]2[C@H](NC(=O)c2cccc(I)c2)CC[C@@]3(O)[C@H]1C5`, the Ki at Mu-type opioid receptor [4] was 0.7 nM; in [5], 0.08 nM; in assay [6] it was 2.55 nM. Also, the Bmax was found to be 1.18 pmol/mg at Mu-type opioid receptor [7], 1.15 pmol/mg in assay [8] and 2.7 pmol/mg in [9].
As to `C=CCN1CC[C@]23c4c5ccc(O)c4O[C@H]2[C@H](NC(=O)c2cccc([125I])c2)CC[C@@]3(O)[C@H]1C5`, the Kd on Mu-type opioid receptor [7] came to 0.22 nM; in [8] it was 0.05 nM; in [9], 2.5 nM.
Consider `O=C(N[C@@H]1CC[C@@]2(O)[C@H]3Cc4ccc(O)c5c4[C@@]2(CCN3CC2CC2)[C@H]1O5)c1cccc([125I])c1`, for which the figures for the Kd (on Mu-type opioid receptor [7]; in assay [8]; in assay [9]) were 0.11 nM, 0.027 nM and 0.24 nM, respectively.
`CN1CC[C@]23c4c5ccc(O)c4O[C@H]2[C@H](NC(=O)c2cccc([125I])c2)CC[C@@]3(O)[C@H]1C5` registered a Kd at Mu-type opioid receptor [7] of 0.08 nM.
`N=C(N)Nc1ccc2[nH]c3c(c2c1)C[C@@]1(O)[C@H]2Cc4ccc(O)c5c4[C@@]1(CCN2CC1CC1)[C@H]3O5` [GUANIDINONALTRINDOLE]: the Ki in assay [10] worked out at 0.15 nM; in assay [11], 0.19 nM.
For `O=C(N[C@@H]1CC[C@@]2(O)[C@H]3Cc4ccc(O)c5c4[C@@]2(CCN3CC2CC2)[C@H]1O5)c1cccc(I)c1`, the Ki on Mu-type opioid receptor [4] came out at 2.5 nM; in [5] it was 0.23 nM; in assay [6], 0.58 nM. Also, the figures for the Bmax (at Mu-type opioid receptor [7]; in [8]; in [9]) were 3.81 pmol/mg, 0.57 pmol/mg and 0.96 pmol/mg, respectively.
For `CN1CC[C@]23c4c5ccc(O)c4O[C@H]2[C@H](NC(=O)c2cccc(I)c2)CC[C@@]3(O)[C@H]1C5`, the Ki was determined as 1.75 nM on Mu-type opioid receptor [4] and 9 nM in [5]. The Bmax on Mu-type opioid receptor [7] amounted to 1.49 pmol/mg.

Source of the values: ChEMBL document CHEMBL1795226, “Generation of novel radiolabeled opiates through site-selective iodination” (Bioorg Med Chem Lett, 2011).
